TRPC6 inh – mouse TRPC6 channel inhibition | B-score at 10 µM | HEK293-TRPC6, membrane potential dye, ACh-evoked depolarization; hits give low values | Q61143 | 310,000 compounds, 1.1% hits;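 active = B-score under library mean minus 3 SD, initial fluorescence not abnormally high, positive integrated signal ratio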;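 note: B-score derived from integrated fluorescence ratio over the kinetic read; more negative B-score means stronger inhibition of depolarization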
TRPC6 act – mouse TRPC6 channel activation. Q61143. HEK293-TRPC6 membrane potential dye fluorescence; hits give high values. B-score at 10 µM. 310,000 compounds, 0.13% hits. AID 2550;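 active = B-score of the integrated fluorescence ratio above library mean plus 3 SD, and starting fluorescence ratio within library mean plus 5 SD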;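 note: higher score means more depolarization so channel activation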
TRPC4 potent – TRPC4 (mouse) allosteric potentiation; AID 2227; Q9QUQ5; 310,000 compounds, 0.42% hits; HEK293 TRPC4beta/mu-opioid, DAMGO EC20, Fluo-4 Ca2+ flux; hits give high values; B-score at 10 µM;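 active = B-score of calcium response area above 5 SD of library B-scores, with initial fluorescence ratio within 5 SD of library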
Target sequence (Q9QUQ5 whole entry, looked up): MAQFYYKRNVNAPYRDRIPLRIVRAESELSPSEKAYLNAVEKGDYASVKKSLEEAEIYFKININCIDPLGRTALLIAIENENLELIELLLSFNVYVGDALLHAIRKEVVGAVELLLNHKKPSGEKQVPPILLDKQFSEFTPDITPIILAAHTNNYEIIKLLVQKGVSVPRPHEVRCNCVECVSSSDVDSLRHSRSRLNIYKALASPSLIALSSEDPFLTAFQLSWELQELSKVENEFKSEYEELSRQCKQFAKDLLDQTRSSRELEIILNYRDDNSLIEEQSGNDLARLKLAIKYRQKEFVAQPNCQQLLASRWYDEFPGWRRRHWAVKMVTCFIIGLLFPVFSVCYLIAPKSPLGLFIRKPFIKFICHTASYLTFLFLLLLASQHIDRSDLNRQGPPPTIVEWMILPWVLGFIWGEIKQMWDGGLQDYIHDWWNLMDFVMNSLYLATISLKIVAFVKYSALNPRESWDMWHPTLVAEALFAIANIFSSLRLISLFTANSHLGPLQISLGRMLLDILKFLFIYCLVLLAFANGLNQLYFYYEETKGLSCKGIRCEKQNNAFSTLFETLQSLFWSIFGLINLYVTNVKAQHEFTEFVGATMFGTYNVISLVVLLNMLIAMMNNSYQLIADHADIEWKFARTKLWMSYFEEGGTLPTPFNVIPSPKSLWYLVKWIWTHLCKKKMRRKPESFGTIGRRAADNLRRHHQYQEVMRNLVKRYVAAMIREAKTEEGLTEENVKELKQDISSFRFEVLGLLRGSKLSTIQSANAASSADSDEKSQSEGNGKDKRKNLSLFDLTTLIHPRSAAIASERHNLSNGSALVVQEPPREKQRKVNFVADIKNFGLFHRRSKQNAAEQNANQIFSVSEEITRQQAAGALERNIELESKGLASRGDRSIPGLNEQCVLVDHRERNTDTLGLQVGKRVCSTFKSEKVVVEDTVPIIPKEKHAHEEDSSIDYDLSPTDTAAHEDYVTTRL
TRPC4 inh – TRPC4 (mouse) channel inhibition; Q9QUQ5; HEK293 TRPC4beta/mu-opioid, DAMGO-evoked Fluo4 calcium flux; hits give low values; B-score at 10 µM; 300,000 compounds, 0.39% hits;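 active = B-score over 3 SD under the library average, no early fluorescence shift, positive overall ratio signal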
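test system = HEK293 cells with stable TRPC4beta plus mu-opioid receptor expression | detection = Fluo4 Ca2+ flux fluorescence | read-out = integrated fluorescence ratio relative to baseline, converted to per-well B score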
TRPC4 act – opens the mouse TRPC4 cation channel. 310,000 compounds, 0.49% hits. HEK293 TRPC4beta/mu-opioid, Fluo4 calcium fluorescence; hits give high values. B-score at 10 µM. Q9QUQ5;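 active = B-score above 5 SD of library B-scores, and initial fluorescence ratio not above library mean plus 5 SD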;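 note: positive B-score marks a calcium rise read as TRPC4 activation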
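Assay system: HEK293 stable line with TRPC4beta plus mu-opioid receptor; schedule: 45 min room-temperature Fluo4 loading, 110 s read; technique: kinetic Fluo4 calcium fluorescence; evaluation: integrated baseline-normalised fluorescence ratio, converted to per-well B score; controls: buffer (low) and maximal DAMGO (high)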
TRPC4 spec 2 – mouse TRPC4 off-target activity of TRPC6 inhibitors, second screen; inhibition, % at 10 µM; HEK293 TRPC4/MOR, membrane potential dye fluorescence; channel activated by saturating DAMGO dose; shares compounds with TRPC6 inh; 920 compounds, 42% hits;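 active = compounds whose fluorescence signal differed from control wells by over 3 SD, either direction, in both duplicate plates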
TRPC4 spec – mouse TRPC4 off-target activity of TRPC6 inhibitors. HEK293 TRPC4/mu-opioid, membrane potential fluorescence. shares compounds with TRPC6 inh. 920 compounds, 61% hits. activity change, negative = inhibition, % at 10 µM;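 active = rise or fall in signal beyond 3 SD of buffer-only wells in both replicate plates, either sign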;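 note: integrated kinetic ratio of fluorescence range over baseline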
HEK293 MPD ctr 2-1 – second check of TRPC6 inhibitor effects in parental HEK293 cells | shares compounds with TRPC6 inh | parental HEK293 membrane potential dye fluorescence; maximal acetylcholine challenge after compound addition | signal change vs control, % at 10 µM | 920 compounds, 31% hits | AID 2779;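 active = membrane potential signal moving either way by over 3 SD of the maximum-effect control, in both duplicate plates, meaning non-specific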
HEK293 MPD ctr-1 – parental HEK293 nonspecific activity of TRPC6 inhibitors. 920 compounds, 60% hits. parental HEK293 membrane potential dye fluorescence. membrane potential signal change, % at 10 µM. shares compounds with TRPC6 inh;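 active = membrane potential signal shifting up or down by more than 3 SD of buffer-only wells, on both duplicate plates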
HEK293 MPD ctr-2 – counter-screen for TRPC6 modulators: effect in parental HEK293 cells | shares compounds with TRPC6 inh | 2,400 compounds, 51% hits | membrane potential signal change, % at 10 µM | membrane potential dye fluorescence;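 active = membrane potential signal moves up or down beyond 5 SD from buffer-only wells, on both duplicate plates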
HEK293 MPD ctr 2-2 – second check of TRPC6 modulator effects in parental HEK293 cells; shares compounds with TRPC6 inh; membrane potential dye fluorescence; after compound, maximal acetylcholine stimulation; inhibition, % at 10 µM; 2,400 compounds, 14% hits; AID 488926;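 active = membrane potential signal drops by more than 5 SD from the mean control signal, in both duplicate plates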
TRPC4 ctr mod – mouse TRPC4 off-target activity of TRPC6 modulators | shares compounds with TRPC6 inh | HEK293 TRPC4/mu-opioid, membrane potential fluorescence | percent change from control (negative = decrease, positive = increase), % at 10 µM | 2,400 compounds, 69% hits | AID 488927;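 active = membrane potential signal moved up or down beyond 5 SD of buffer control wells, in both duplicate plates, actives on both sides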
TRPC4/MOR inh 2 – second check of whether TRPC6 modulators also affect mouse TRPC4; HEK293 TRPC4/mu-opioid, membrane potential dye fluorescence; stimulated with maximal-effect DAMGO; inhibition, % at 10 µM; shares compounds with TRPC6 inh; 2,400 compounds, 55% hits;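 active = drop in membrane potential signal beyond 5 SD of the control wells in both duplicate plates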;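 note: TRPC4 counter screen for TRPC6 hits run under conditions tuned for TRPC6 not TRPC4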
TRPC6 block conf – confirmation of mouse TRPC6 inhibitors | shares compounds with TRPC6 inh | HEK293-TRPC6, membrane potential dye, ACh-evoked depolarization | inhibition, % at 10 µM | 3,300 compounds, 43% hits;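 active = fluorescence ratio falls more than 5 SD below the full-stimulation control mean, in both duplicate runs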;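 note: integrated fluorescence ratio of peak minus minimum over baseline after agonist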
TRPC6 act confirm – confirmation of mouse TRPC6 activators. HEK293-TRPC6 membrane potential dye fluorescence, FDSS. 2,800 compounds, 11% hits. shares compounds with TRPC6 inh. activation, % at 10 µM;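 active = ratio signal rise beyond 5 SD above unstimulated control wells' mean, seen in both duplicate runs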
A number is an active result; – = inactive; · = no result given. Most compounds without a hit are left out; they make up all but 2.3% or so of the library.

SMILES | TRPC6 inh | TRPC6 act | TRPC4 potent | TRPC4 inh | TRPC4 act | HEK293 MPD ctr-2 | HEK293 MPD ctr 2-2 | TRPC4 ctr mod | TRPC4/MOR inh 2 | TRPC6 block conf | TRPC6 act confirm | others
COc1ccc(C(=O)Nc2nnc(Cc3ccccc3)s2)c(OC)c1 | – | – | – | – | – | · | · | · | · | · | ·
COc1ccc(C(=O)Nc2ccc([N+](=O)[O-])cn2)c(OC)c1 | – | – | – | – | – | · | · | · | · | · | ·
Cc1ccc(-c2c[n+](Cc3ccc(Cl)cc3)c3n2CCC3)cc1 | – | – | – | – | – | · | · | · | · | · | ·
O=C(COC(=O)C1C2CC3OC(=O)C1C3C2)Nc1ccccc1 (stereo not given) | – | – | – | – | – | · | · | · | · | · | ·
c1ccc(-c2noc(CC3CCCCC3)n2)nc1 | – | – | – | – | – | · | · | · | · | · | ·
CC(C)c1ccc(S(=O)(=O)N2CCN(C(=O)c3cccc(F)c3)CC2)cc1 | – | 17 | – | – | – | – | – | 20% | – | · | 186%
CN(C)C(CNC(=O)c1ccco1)c1cccs1 (stereo not given) | – | – | – | – | – | · | · | · | · | · | ·
O=C(O)COc1ccccc1/C=N/NC(=O)CSc1nnc(-c2ccc(Cl)cc2)n1C1CCCCC1 | – | – | – | – | – | · | · | · | · | · | ·
Cc1ccc(CNCCC2=CCCCC2)cc1 | -7.1 | – | – | – | – | · | · | · | · | – | – | TRPC4 spec 2=–;TRPC4 spec=–;HEK293 MPD ctr 2-1=–;HEK293 MPD ctr-1=–
CC1CCN(CC(=O)Nc2ccc(N3CCCCCC3)cc2)CC1 | -5.37 | – | – | – | – | – | – | -17.0% | 38.5% | – | –
COc1cc(S(=O)(=O)N2CCN(c3ccccc3F)CC2)ccc1Cl | -5.01 | – | – | – | – | – | – | – | – | – | –
CN(C(=O)CCCN1CCCC1=O)C1CCCN(Cc2ccccc2F)C1 (stereo not given) | -5.06 | – | – | – | – | – | – | – | – | – | –
COc1ccc(CC/C(C)=N\NC(N)=O)cc1 | – | – | – | – | – | · | · | · | · | · | ·
C(=N\Nc1nc(N2CCCCC2)nc(N2CCCCC2)n1)/c1c[nH]c2ccccc12 | -7.86 | – | – | – | – | -55.5% | – | -15.0% | 42.5% | 58.5% | –
Cc1cc(N2CCOCC2)ccc1/C=C\[N+](=O)[O-] | – | 15 | – | – | – | 260% | – | 32% | – | – | 79%
